# Source: ChEMBL document CHEMBL5150070, “Tricyclic SpiroLactams Kill Mycobacteria In Vitro and In Vivo by Inhibiting Type II NADH Dehydrogenases” (J Med Chem, 2022)
# Activity calls are given as the source filed them. The calls are words filed in the database; no cut-off is given here.
# Assays:
# [1] = target: T1, Type II NADH:quinone oxidoreductase NdhA (Mycobacterium tuberculosis, UniProt P95200); assay: Inhibition of Mycobacterium smegmatis MC2 155 recombinant ndhA assessed as rate of NADH oxidation in the presence of an electron acceptor menadione; set-up: species or system Mycolicibacterium smegmatis
# T1 sequence (P95200 whole entry): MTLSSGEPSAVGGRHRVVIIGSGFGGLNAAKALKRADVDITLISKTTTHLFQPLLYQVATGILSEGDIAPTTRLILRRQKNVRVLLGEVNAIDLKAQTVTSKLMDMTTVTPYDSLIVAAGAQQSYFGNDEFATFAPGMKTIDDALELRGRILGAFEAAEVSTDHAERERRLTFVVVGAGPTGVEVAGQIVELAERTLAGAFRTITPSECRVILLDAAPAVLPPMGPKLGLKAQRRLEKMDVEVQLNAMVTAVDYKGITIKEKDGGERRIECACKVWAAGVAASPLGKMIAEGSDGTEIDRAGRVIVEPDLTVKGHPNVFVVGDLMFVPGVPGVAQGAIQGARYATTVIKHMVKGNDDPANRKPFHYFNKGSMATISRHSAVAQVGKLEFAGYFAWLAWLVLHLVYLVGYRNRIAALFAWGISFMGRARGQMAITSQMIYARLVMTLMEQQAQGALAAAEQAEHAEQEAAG
# [2] = tested on: Mycobacterium tuberculosis; assay: Antimycobacterial activity against Mycobacterium tuberculosis H37Rv infected in human A-THP1 macrophages assessed as viability of infected macrophages incubated for 96 hrs by fluorescence microplate assay; type: functional, organism-based
# Procedure, shortened: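 THP-1 cells differentiated with 50 ng/mL PMA for 72 h, infected with log-phase H37Rv (MOI 10, 2 h), and extracellular bacteria killed with 50 µg/mL amikacin for 1 h. Cells detached and seeded at 5×10⁵/mL in RPMI-10% FBS with PMA onto pre-dispensed compound, 96 h at 37°C, 5% CO₂. Macrophage viability by 0.05% resazurin fluorescence.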
# [3] = tested on: Mycobacterium tuberculosis; assay: Antibiotic activity against Mycobacterium tuberculosis H37Rv assessed as reduction in bacterial cell growth by measuring resazurin reduction incubated for 6 days by fluorescence microplate based assay; type: functional; settings: 144 h, time 6 day
# Mycobacterium marinum [4] = assay: Antibiotic activity against Mycobacterium marinum M strain assessed as reduction in bacterial cell growth by measuring resazurin reduction incubated for 6 days by fluorescence microplate based assay; type: functional; settings: 144 h, time 6 day
# [5] = tested on: Mycolicibacterium smegmatis; assay: Antibiotic activity against Mycobacterium smegmatis mc2155 assessed as reduction in bacterial cell growth by measuring resazurin reduction incubated for 6 days by fluorescence microplate based assay; type: functional; settings: mc2155, 144 h, time 6 day
# [6] = tested on: Mycobacteroides abscessus; assay: Antibiotic activity against Mycobacterium abscessus CIP104536, Rough variant assessed as reduction in bacterial cell growth by measuring resazurin reduction incubated for 6 days by fluorescence microplate based assay; type: functional; settings: 144 h, time 6 day
# Bacillus subtilis = assay: Antibiotic activity against Bacillus subtilis ATCC6633 assessed as reduction in bacterial cell growth by measuring resazurin reduction incubated for 6 days by fluorescence microplate based assay; type: functional; settings: ATCC6633, 144 h, time 6 day
# Staphylococcus aureus = assay: Antibiotic activity against Staphylococcus aureus SH1000 assessed as reduction in bacterial cell growth by measuring resazurin reduction incubated for 6 days by fluorescence microplate based assay; type: functional; settings: SH1000, 144 h, time 6 day
# Procedure, shortened: (§1)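 E. coli BW25113, E. coli ΔtolC and S. aureus SH1000 were cultured and tested in cation-adjusted Mueller Hinton II broth. Viability was read by adding resazurin and measuring resorufin fluorescence at Ex 530 nm / Em 590 nm.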
# Escherichia coli = assay: Antibiotic activity against Escherichia coli BW25113 assessed as reduction in bacterial cell growth by measuring resazurin reduction incubated for 6 days by fluorescence microplate based assay; type: functional; settings: BW25113, 144 h, time 6 day; procedure, shortened: as §1
# Pseudomonas aeruginosa = assay: Antibiotic activity against Pseudomonas aeruginosa POA1 assessed as reduction in bacterial cell growth by measuring resazurin reduction incubated for 6 days by fluorescence microplate based assay; type: functional; settings: POA1, 144 h, time 6 day
# Klebsiella pneumoniae = assay: Antibiotic activity against Klebsiella pneumoniae LMG 2095 assessed as reduction in bacterial cell growth by measuring resazurin reduction incubated for 6 days by fluorescence microplate based assay; type: functional; settings: LMG 2095, 144 h, time 6 day
# Acinetobacter baumannii = assay: Antibiotic activity against Acinetobacter baumannii LMG-17978 assessed as reduction in bacterial cell growth by measuring resazurin reduction incubated for 6 days by fluorescence microplate based assay; type: functional; settings: LMG-17978, 144 h, time 6 day
# [7] = tested on: Mycobacterium tuberculosis; assay: Bactericidal activity against replicating Mycobacterium tuberculosis H37Rv assessed as reduction in colony forming unit measured at 2 to 4 times of MIC after 1 to 2 weeks; type: functional; settings: time 1-2 weeks
# Procedure, shortened: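 Mid-log H37Rv in 7H9-GTy-OADC diluted to OD600 0.02 (~1×10⁶ cfu/mL) and exposed to compound in 96-well replica plates for 1 or 2 weeks. For the 3 lowest concentrations without visible growth, serial 10-fold dilutions plated on 7H11-OADC and cfu counted over 6 weeks at 37°C. Four independent experiments; log10 cfu/mL ± SD.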
# [8] = tested on: Mycobacterium tuberculosis; assay: Bactericidal activity against Non-replicating Mycobacterium tuberculosis ss18b-lux assessed as bacterial killing by measuring CFU after 1 week; type: functional, organism-based; settings: time 1.0 weeks, DDE = dose-dependent effect
# Procedure, shortened: (§2)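 Streptomycin-dependent 18b-lux starved of streptomycin for 14 days (OD600 reset to 0.2 on days 7 and 13) to become non-replicating. Diluted to OD600 0.15 on dispensed compound and held at 37°C. On day 7, active wells plated on 7H11-OADC with 50 µg/mL streptomycin and incubated up to 8 weeks for cfu.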
# [9] = tested on: Mycobacterium tuberculosis; assay: Bactericidal activity against Non-replicating Mycobacterium tuberculosis ss18b-lux assessed as decrease in colony forming unit measured at 4.8 uM after 1 weeks; type: functional; procedure, shortened: as §2
# [10] = tested on: Mycobacterium tuberculosis; assay: Inhibition of Ndh2 in Mycobacterium tuberculosis assessed as decrease in ATP concentration measured after 24 hrs; settings: DDE = dose-dependent effect
# Procedure, shortened: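 Log-phase H37Rv diluted to OD600 0.01 in complete 7H9 and exposed in 96-well plates to compound added from a 100× DMSO stock, at 37°C. ATP measured with BacTiter-Glo luminescence after 4 and 24 h; three independent experiments.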
# Mycobacterium marinum [11] = assay: in vivo antimycobacterial efficacy in Mycobacterium marinum infected zebrafish larvae assessed as reduction in bacterial burden at 0.25 to 2 micog/ml measured after 2 to 4 days off post infection; type: functional, organism-based; settings: time 2-4 day
# [12] = Toxicity in noninfected zebrafish larvae assessed as larval development; set-up: species or system Danio rerio; settings: in vivo
# [13] = Toxicity in noninfected zebrafish larvae assessed as toxic effect; set-up: species or system Danio rerio; settings: in vivo
# Mycobacterium marinum [14] = assay: In vivo antimycobacterial efficacy in Mycobacterium marinum expressing Wasabi infected zebrafish larvae assessed as prolongation of survival treated for 4 days after 1 day post infection; type: functional, organism-based; settings: dose 0.3-1.2 µM, time 4.0 day, DDE = dose-dependent effect
# Procedure, shortened: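 Golden mutant or Tg(mpeg1:mCherry) zebrafish embryos were dechorionated and anaesthetised in 0.016% tricaine. At 30 hpf, 2–3 nL containing about 200–250 cfu of Wasabi-expressing M. marinum M (pTEC15) was injected into the caudal vein. The inoculum was confirmed by plating on 7H10. Embryos were kept in E3 at 28.5 °C, 12 per well, to follow infection and survival.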
# Mycobacterium marinum [15] = assay: In vivo antimycobacterial efficacy in Mycobacterium marinum expressing Wasabi infected zebrafish larvae assessed as prolongation of survival time at 4.8 uM treated for 4 days after 1 day post infection; type: functional; settings: time 4 day
structure (smiles),measurement,setting,value
CC(C)[C@H]1CO[C@]23CCN(Cc4ccc(C(F)(F)F)cc4)C[C@H]2CCC(=O)N13,IC50,[1],59 nM
same,IC50,[2],460 nM
same,MIC,[3],0.1 µM
same,MIC,Mycobacterium marinum [4],0.19 µM
same,MIC,[5],1.3 µM
same,MIC,[6],6.3 µM
same,MIC,Bacillus subtilis,> 100 µM
same,MIC,Staphylococcus aureus,> 100 µM
same,MIC,Escherichia coli,> 100 µM
same,MIC,Pseudomonas aeruginosa,> 100 µM
same,MIC,Klebsiella pneumoniae,> 100 µM
same,MIC,Acinetobacter baumannii,> 100 µM
same,Activity,[7],0.8 log10CFU
same,Activity,[8],Dde
same,Activity,[9],1 log10CFU
same,inhibition,[10],Dde
same,Activity,Mycobacterium marinum [11],Active
same,Activity,[12],Non-Toxic
same,Activity,[13],Non-Toxic
same,Activity,Mycobacterium marinum [14],Dde
same,Time,Mycobacterium marinum [15],3 days
